Experimental findings from ChEMBL document CHEMBL4680268, “Pharmacomodulations of the benzoyl-thiosemicarbazide scaffold reveal antimicrobial agents targeting d-alanyl-d-alanine ligase in bacterio” (Eur J Med Chem, 2020) are described below.

The structures appear in SMILES notation. In brackets after ≈: the same amount, converted by molar mass. Bounds are passed on as bounds.

The test system of experiment [1] is Enterococcus faecalis. Description: Inhibition of recombinant Enterococcus faecalis C-terminal His6-tagged DdlB expressed in Escherichia coli LMG194 assessed as residual activity using D-Ala as substrate at 100 uM preincubated with enzyme for 30 mins followed by substrate addition and measured after 20 mins by malachite green based colorimetric analysis relative to control. To be noted: time 50.0 min. In outline:
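Purified E. faecalis His-tagged DdlB (20 mg/L) preincubated 30 min at 30 °C with 100 µM compound and 500 µM ATP in 20 mM Tris-HCl pH 7.4, 10 mM MgCl₂, 10 mM KCl, 10% DMSO; 1 mM D-Ala added, 20 min at 30 °C. Phosphate detected with malachite green reagent, A650 after 25 min dark; residual activity versus no-inhibitor control, triplicate.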

The test system of experiment [2] is Staphylococcus aureus. Description: Antibacterial activity against Staphylococcus aureus ATCC 25923 assessed as reduction in bacterial growth incubated for 18 to 24 hrs by broth microdilution method. To be noted: time 18-24 hrs. It counts as functional. Background: In broth dilution the organism is exposed to a series of concentrations in liquid medium.
For experiment [3], the system named is Enterococcus faecalis. The experiment is described as follows: Antibacterial activity against Enterococcus faecalis ATCC 29212 assessed as reduction in bacterial growth incubated for 18 to 24 hrs by broth microdilution method. It counts as functional. To be noted: time 18-24 hrs.
Experiment [4] in a line: Inhibition of recombinant Enterococcus faecalis C-terminal His6-tagged DdlB expressed in Escherichia coli LMG194 using D-Ala as substrate preincubated with enzyme for 30 mins followed by substrate addition and measured after 20 mins by malachite green based colorimetric analysis. In outline: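 DdlB (20 mg/L) malachite green phosphate assay: enzyme, inhibitor and 500 µM ATP preincubated 30 min at 30 °C in Tris-HCl pH 7.4 buffer with MgCl₂, KCl and 10% DMSO, then 1 mM D-Ala for 20 min; A650 read. IC₅₀ from 11 concentrations, also run with 0.01% Triton X-100; mean ± SD of triplicates, n ≥ 2; EC₅₀ given where maximal inhibition stayed below 50%.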

Experiment [5] has as its system Staphylococcus aureus. Description: Antibacterial activity against methicillin resistant and vancomycin intermediate resistant Staphylococcus aureus MU50 assessed as reduction in bacterial growth incubated for 18 to 24 hrs by broth microdilution method. It counts as functional. Conditions: time 18-24 hrs. The procedure, abridged:
(§1)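 Broth microdilution in cation-adjusted Mueller-Hinton broth per CLSI; inoculum 10⁶ bacteria/mL. Two-fold serial dilutions, compound in broth with 5% DMSO mixed 1:1 with bacterial suspension, giving 2.5% DMSO final. Top concentration 0.1, 0.4 or 0.8 mM depending on solubility. Incubated 18–24 h at 37 °C. MIC = lowest concentration preventing visible growth.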

Experiment [6] has as its system Staphylococcus aureus. The experiment is described as follows: Antibacterial activity against methicillin and linezolid resistant Staphylococcus aureus NRS119 assessed as reduction in bacterial growth incubated for 18 to 24 hrs by broth microdilution method. Conditions: time 18-24 hrs. It is filed as functional. The procedure, abridged: as §1
For experiment [7], the system named is Staphylococcus aureus. The experiment is described as follows: Antibacterial activity against hospital-acquired methicillin/ciprofloxacin and moxifloxacin resistant Staphylococcus aureus SA481 assessed as reduction in bacterial growth incubated for 18 to 24 hrs by broth microdilution method. It is filed as functional. Conditions: time 18-24 hrs. The procedure, abridged: as §1

For the compound `S=c1[nH]nc(-c2ccccc2)n1-c1ccc(Cl)c(Cl)c1`, the Activity in the experiment on Enterococcus faecalis [1] is greater than 100%. Also, the MIC with Staphylococcus aureus [2] and in the experiment with Enterococcus faecalis [3] was greater than 100 µM each time.

Consider `COc1ccc(O)c(C(=O)NNC(=S)Nc2ccccc2)c1`, for which, in experiment [4], the IC50 – broadly, the concentration needed to halve the response being measured – was found to be 0.63 µM. Further, the MIC in the experiment on Staphylococcus aureus [2] and in the experiment on Enterococcus faecalis [3] was greater than 100 µM in each case.

`Oc1ccccc1/N=C(/S)Nc1ccccc1`: the Activity with Enterococcus faecalis [1] was greater than 100%. In addition, the MIC in the experiment on Staphylococcus aureus [2] and with Enterococcus faecalis [3] was greater than 800 µM in each case.

On to `COc1ccccc1-c1n[nH]c(=S)n1-c1ccc(Cl)c(Cl)c1`, for which the Activity in the experiment on Enterococcus faecalis [1] was greater than 100%. For the same compound, the MIC in the experiment on Staphylococcus aureus [2] and in the experiment with Enterococcus faecalis [3] was greater than 400 µM each time.

On to `Nc1ccccc1-c1n[nH]c(=S)n1-c1ccccc1`, for which, in the experiment on Enterococcus faecalis [1], the Activity was greater than 100%. Also, the MIC in the experiment on Staphylococcus aureus [2] and in the experiment on Enterococcus faecalis [3] was greater than 800 µM each time.

Consider `O=C(NNC(=S)Nc1ccc(Cl)c(Cl)c1)c1ccccc1`, for which, in the experiment on Enterococcus faecalis [1], the Activity is greater than 100%. Further, the MIC with Staphylococcus aureus [2] and in the experiment on Enterococcus faecalis [3] was greater than 100 µM each time.

With `Oc1ccccc1-c1nnc(S)n1-c1ccccc1`, the Activity in the experiment with Enterococcus faecalis [1] is greater than 100%. Also, the minimum inhibitory concentration (MIC) in the experiment with Staphylococcus aureus [2] and in the experiment with Enterococcus faecalis [3] was greater than 800 µM in each case.

For `CC(=O)NC[C@H]1CN(c2ccc(N3CCOCC3)c(F)c2)C(=O)O1` [LINEZOLID], the MIC – broadly, the lowest concentration that inhibits growth of the organism – in the experiment on Staphylococcus aureus [5] is 3 µM (≈ 1.01 µg/mL); with Staphylococcus aureus [6] it was 190 µM (≈ 64.1 µg/mL).

Turning to `O=C(O)c1cn(C2CC2)c2cc(N3CCNCC3)c(F)cc2c1=O` [CIPROFLOXACIN], the MIC in the experiment on Staphylococcus aureus [7] stood at 770 µM (≈ 255 µg/mL).

`Oc1ccccc1-c1n[nH]c(=S)n1-c1ccc(F)cc1`: the IC50 in experiment [4] amounted to 60 µM. Moreover, the MIC in the experiment with Staphylococcus aureus [2] and with Enterococcus faecalis [3] was greater than 800 µM in each case.

For `Fc1ccc2c(c1F)Oc1ccccc1-c1n[nH]c(=S)n1-2`, the Activity in the experiment on Enterococcus faecalis [1] was greater than 100%. Also, the MIC in the experiment with Staphylococcus aureus [2] and in the experiment with Enterococcus faecalis [3] was greater than 400 µM throughout.

Regarding `COc1ccc(O)c(-c2n[nH]c(=S)n2-c2ccccc2)c1`, in the experiment with Enterococcus faecalis [1], the Activity was greater than 50%. Besides, the IC50 in experiment [4] came out at 133 µM. Moreover, the MIC in the experiment on Staphylococcus aureus [2] and with Enterococcus faecalis [3] was greater than 800 µM each time.

As to `Oc1ccccc1-c1nnc(Nc2ccc(Cl)c(Cl)c2)s1`, in the experiment with Enterococcus faecalis [1], the Activity was greater than 100%. Besides, the MIC in the experiment on Staphylococcus aureus [2] and with Enterococcus faecalis [3] was greater than 100 µM each time.

Take `Clc1ccc(Nc2nnc(-c3ccccc3)s2)cc1Cl`: the Activity in the experiment with Enterococcus faecalis [1] was greater than 100%. Besides, the MIC in the experiment on Staphylococcus aureus [2] and in the experiment on Enterococcus faecalis [3] was greater than 100 µM each time.

As for `COc1ccccc1C(=O)NNC(=S)Nc1ccc(Cl)c(Cl)c1`, the Activity in the experiment on Enterococcus faecalis [1] was greater than 100%. The MIC in the experiment on Staphylococcus aureus [2] and in the experiment with Enterococcus faecalis [3] was greater than 100 µM throughout.

With `Nc1ccccc1C(=O)NNC(=S)Nc1ccccc1`, the Activity in the experiment with Enterococcus faecalis [1] is greater than 100%. Moreover, the MIC in the experiment on Staphylococcus aureus [2] and with Enterococcus faecalis [3] was greater than 400 µM throughout.

`Oc1ccccc1/C=N/NC(=S)Nc1ccccc1`: the Activity with Enterococcus faecalis [1] was greater than 50%. Further, the IC50 in experiment [4] is 2.6 µM. Also, the minimal inhibitory concentration (MIC) in the experiment on Staphylococcus aureus [2] and with Enterococcus faecalis [3] was greater than 400 µM throughout.

For `Oc1ccccc1-c1n[nH]c(=S)n1-c1ccc(F)c(F)c1`, the Activity with Enterococcus faecalis [1] is greater than 100%. Besides, the minimum inhibitory concentration (MIC) in the experiment with Staphylococcus aureus [2] and in the experiment with Enterococcus faecalis [3] was greater than 400 µM throughout.

As for `Sc1nnc(-c2ccccc2)n1-c1ccccc1`, the Activity in the experiment on Enterococcus faecalis [1] was greater than 100%. The MIC in the experiment with Staphylococcus aureus [2] and in the experiment on Enterococcus faecalis [3] was greater than 400 µM each time.
